Env fusion inh – inhibitors of HIV-1 Env-driven cell-cell fusion, primary screen, HeLa-JRFL effector, CEM21 target cells, luciferase; 360,000 compounds, 1.1% hits; AID 651610, 2012; inhibition, % at 12.3 µM;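 active = mean replicate inhibition score of at least 50 and every replicate individually at or above 50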;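 also: 0% = plate neutral controls and 100% = maraviroc near 300 nM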
PglD inh – C. jejuni PglD acetyltransferase inhibitors, primary screen, biochemical, DTNB colorimetric, single point; 360,000 compounds, 0.098% hits; inhibition, % at 12.5 µM; UDP-N-acetylbacillosamine N-acetyltransferase PglD (Campylobacter jejuni); AID 602405, 2012; purified PglD enzyme, DTNB colorimetric CoA detection; in the data active = inhibition above about 16%, passing the limit was not always enough
SR-BI DiI inh – inhibitors of SR-BI mediated HDL lipid uptake, primary screen, ldlA[mSR-BI] cells, fluorescence, single point; inhibition, % at 12.5 µM; Scavenger receptor class B member 1 (Mus musculus), Q61009; 320,000 compounds, 0.96% hits; ldlA[mSR-BI] CHO cells, DiI-HDL uptake fluorescence, 3 h;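 active = mean replicate inhibition of at least 70% and a set share of replicates each scoring 70 or more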;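 also: 0% = median of neutral control wells and 100% = median of positive control wells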
SR-BI uptake up – activators of SR-BI mediated DiI-HDL uptake, primary screen, ldlA[mSR-BI] CHO cells, DiI fluorescence; 3 h; 100 = double the neutral-control signal; activation, % at 12.5 µM; 320,000 compounds, 0.096% hits;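 active = mean replicate activation of at least 60% and every replicate at or above 60%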;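 also: 0% = median plate neutral-control signal and 100% = twice that signal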
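Test system: SR-BI-overexpressing, LDLR-lacking CHO cells; Medium: Ham's F12 with 0.5% BSA, HEPES 25 mM, pH 7.4; Schedule: 3 h, 37 °C; Technique: bottom-read fluorescence, 550/595 nm.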
N-glyco inh – increase of ERlucT glycosylation luciferase signal, primary screen, N-linked glycosylation inhibitor project, D54 ERlucT cells, luminescence, set 2; 360,000 compounds, 0.23% hits; D54 ERlucT glycosylation luciferase reporter, 24 h; percent of 100 nM tunicamycin response; reporter increase, % at 12.5 µM;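 active = mean luciferase reporter signal, scaled so untreated is 0 and the glycosylation-blocking control 100, at or above a set limit in every replicate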;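 also: luciferase carries N-glycosylation sites so blocking glycosylation raises the light; 0% = median of neutral control wells and 100% = median of 100 nM tunicamycin wells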
Rtt109 HAT inh – inhibitors of C. albicans Rtt109/Vps75 HAT, primary screen, biochemical, ThioGlo CoA-SH fluorescence, plate reader. Histone acetyltransferase RTT109 (Candida albicans (strain SC5314 / ATCC MYA-2876)), …. purified Rtt109/Vps75, 4 h. inhibition, % at 34.9 µM. 330,000 compounds, 0.16% hits;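 active = inhibition of at least 50% in every replicate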
Target sequence (Q5AAJ8 whole entry, looked up): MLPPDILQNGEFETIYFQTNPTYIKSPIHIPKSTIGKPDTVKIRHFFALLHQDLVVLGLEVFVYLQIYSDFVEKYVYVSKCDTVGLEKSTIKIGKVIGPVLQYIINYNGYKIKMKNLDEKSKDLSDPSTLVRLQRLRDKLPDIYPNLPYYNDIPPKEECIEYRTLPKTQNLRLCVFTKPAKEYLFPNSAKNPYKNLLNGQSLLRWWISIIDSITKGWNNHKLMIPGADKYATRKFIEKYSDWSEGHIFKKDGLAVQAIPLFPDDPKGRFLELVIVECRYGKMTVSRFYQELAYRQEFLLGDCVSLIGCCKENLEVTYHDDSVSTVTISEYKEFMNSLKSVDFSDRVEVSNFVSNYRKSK
Active calls of the source: *; nt = not tested or not shown; [ ] = another dose, or the depositor's remark. In the library only some 1.9% were active in any assay of this set; here they are far more common.

SMILES	Env fusion inh	PglD inh	SR-BI DiI inh	SR-BI uptake up	N-glyco inh	Rtt109 HAT inh
Cc1onc(-c2ccccc2Cl)c1C(=O)Nc1sc2c(c1C(N)=O)CCC(C)C2 (stereo not given)	-47	-2	73*	-73	-1	11
CCCCCCCCCCOC(=O)Cn1c(COc2ccccc2OC)[n+](C)c2ccccc21	86*	-11	9	-9	15	0
O=S(=O)(c1ccc(Cl)c(NC(=S)Nc2ccccc2N2CCOCC2)c1)N1CCOCC1	0	nt	-12	12	5	-2
Cc1cc(C)n(-c2ccc3cccc(NS(C)(=O)=O)c3n2)n1	60*	3	-9	9	-8	-5
Cc1cc(-c2n[nH]c(=S)n2Cc2ccco2)nn1C	-4	4	-16	16	0	2
C[C@H](CO)N1C[C@H](C)[C@H](CN(C)S(=O)(=O)c2ccc(F)cc2)Oc2cc(C#Cc3ccc(F)cc3)ccc2S1(=O)=O	16[16.7 µM]	-1	nt	nt	nt	nt
C[C@H](CO)N1C[C@H](C)[C@H](CN(C)C)Oc2c(NC(=O)Nc3ccccc3)cccc2C1=O	0[16.7 µM]	1	nt	nt	nt	nt
S=C(NN=C(c1ccccc1)c1ccccn1)N(Cc1ccccn1)Cc1ccccn1	76*	nt	0	0	-15	-3
CCN(CC(=O)Nc1cccc(OC)c1)c1ncnc2sc(C)c(C)c12	58*	6	14	-14	-2	5
COc1ccc2c3c([nH]c2c1)[C@H](CO)N(S(C)(=O)=O)CC31CN(CC2CC2)C1	4[16.7 µM]	nt	nt	nt	nt	nt
CCCC(=O)Nc1ccc2c(c1)OC[C@@H](C)N(CCC)C[C@@H](C)[C@@H](OC)CN(C)C2=O	-5[16.7 µM]	1	nt	nt	nt	nt
COc1cc(NC(=O)c2ccc(Cl)cc2)c(OC)cc1Cl	4	9	74*	-74	-1	-12
Cc1ccc(S(=O)(=O)Nc2ccccc2F)cc1C(=O)NNC(=O)c1ccccc1O	-18	-4	8	-8	-4	-3
COC(=O)c1cc(C(=O)c2ccc(Cl)cc2Cl)cn1C	23	4	3	-3	-1	3
CO[C@@H](CN(C)C(=O)c1cnccn1)[C@H](C)CN([C@H](C)CO)S(=O)(=O)c1ccc(F)cc1	nt	-3	nt	nt	nt	nt
C/C=C/c1cnc2c(c1)C(=O)N([C@H](C)CO)C[C@H](C)[C@H](CN(C)Cc1ccncc1)O2	-14[16.7 µM]	15	nt	nt	nt	nt
COC(=O)N/N=C/c1cc(N=Nc2ccccc2)ccc1O	4	-1	15	-15	0	7
CCOc1cccc(C(=O)Nc2nc(-c3ccc(S(=O)(=O)N4CCOCC4)cc3)cs2)c1	nt	-3	79*	-79	-3	1
COc1ccccc1NC(=O)c1ccc2[nH]c(C)c(C)c2c1	-93	-4	81*	-81	-1	1
COc1ccc(Cl)cc1C(=O)Nc1ccc(NC(C)=O)cc1	12	nt	59	-59	3	-2
C[C@@H]1CN([C@@H](C)CO)C(=O)c2cc(NC(=O)Nc3cccc4ccccc34)ccc2O[C@@H](C)CCCCO[C@H]1CN(C)CC1CC1	5[16.7 µM]	7	nt	nt	nt	nt
COc1ccc(-c2c(-c3ccsc3)oc3ccc(N4CCOCC4)cc23)cc1	24	0	75*	-75	-4	-3
COC(=O)C1=C(C)N(Cc2cccc(C(F)(F)F)c2)C(=NCc2ccc3c(c2)OCO3)NC1c1ccc(Cl)cc1 (stereo not given)	63*	nt	nt	nt	nt	nt
c1ccc2c(c1)OCC(c1csc3ncnc(N4CCOCC4)c13)O2 (stereo not given)	70*	nt	12	-12	-9	-6
COc1ccc(CCNc2ccc(C(CC(N)=O)NC(=O)Cc3ccc(Br)cc3)cc2[N+](=O)[O-])cc1 (stereo not given)	74*	8	7	-7	0	-1
SMILES	Env fusion inh	PglD inh	SR-BI DiI inh	SR-BI uptake up	N-glyco inh	Rtt109 HAT inh
Cc1ccc(C2=NC(C)(C)N=C2SCC(=O)Nc2ccc(Cl)cc2)cc1	-36	-2	4	-4	6	99*
C[C@H](CO)N1C[C@H](C)[C@H](CN(C)S(=O)(=O)c2cccs2)Oc2ccc(NC(=O)Nc3ccccc3)cc2CC1=O	105*[16.7 µM]	-2	nt	nt	nt	nt
COc1ccc(S(=O)(=O)/N=C2\C=C(Nc3ccc(O)cc3)C(=O)c3ccccc32)cc1	75*	-2	56	-56	-19	8
N#C[C@H]1[C@@H](c2ccc(-c3cccc(F)c3)cc2)[C@H](CO)N1C(=O)NC1CCCC1	9[16.7 µM]	-2	nt	nt	nt	nt
COc1cc2sc3ccc(C#Cc4ccccn4)cc3c(=O)c2cc1OC	56*	3	13	-13	-1	-5
C[C@@H]1CN([C@H](C)CO)C(=O)c2cc(C#Cc3ccccc3F)cnc2O[C@H]1CN(C)C(=O)C1CC1	5[16.7 µM]	2	nt	nt	nt	nt
CCNC(=O)C[C@@H]1CC[C@@H]2[C@H](COC[C@@H](O)CN2Cc2ccc(Cl)c(Cl)c2)O1	nt	1	nt	nt	nt	nt
O=C(Cc1ccccc1)N[C@H]1CC[C@@H](CC(=O)N2CCOCC2)O[C@H]1CO	16[16.7 µM]	7	nt	nt	nt	nt
COc1cccc2sc(Nc3nc(-c4ccncc4)cs3)nc12	-177	nt	80*	-80	8	10
Cc1ccccc1CCNC(=O)c1ccc(Cl)c(S(=O)(=O)N2CC(C)OC(C)C2)c1 (stereo not given)	59*	-4	58	-58	-3	0
CO[C@H](CN(C)S(=O)(=O)c1ccc(Cl)cc1)[C@H](C)CN(C(=O)Nc1ccccc1F)[C@H](C)CO	nt	1	nt	nt	nt	nt
COCC(=O)N(C)C[C@H]1Oc2ncc(C3=CCCCC3)cc2C(=O)N([C@@H](C)CO)C[C@@H]1C	-2[16.7 µM]	2	nt	nt	nt	nt
Fc1ccc(-c2csc3ncnc(N4CCN(c5ccccc5)CC4)c23)cc1	29	0	13	-13	-9	3
N#C/C(=C\c1cccnc1)c1nc2ccccc2[nH]1	-35	0	nt	nt	42*	nt
CSc1nnc(Cc2cc(=O)[nH]c(=O)[nH]2)n1-c1cc(C)ccc1C	-68	4	-70	70*	1	-9

Screens from PubChem BioAssay.
